Screening results from PubChem BioAssay.
CHO parental Ca – counter-screen: ATP calcium response change in parental CHO cells. parental CHO-K1, ATP-induced calcium, Fluo-8 fluorescence. inhibition, % at 5.6 µM. 330,000 compounds, 0.63% hits. AID 463079;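 active = inhibition above that plate's mean sample inhibition plus 3 SD, cut at about 26% in these data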;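 also: 0% = ATP-challenged DMSO wells and 100% = DMSO wells without ATP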
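Material: Parental CHO cells | Reagent: ATP | Compound dosing: Single nominal dose of 5.6 µM per compound | Detection: Intracellular calcium via Fluo-8 no-wash fluorescent dye | Read-out: % inhibition of ATP-induced calcium mobilization | Benchmarks: Low control ATP plus DMSO, high control DMSO only | Replicates: Singlicate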
OX1R antag-1 – blocks the human orexin 1 receptor. O43613. CHO/OX1R cells, Fluo-8 calcium fluorescence, orexin A. inhibition, % at 5 µM. 330,000 compounds, 0.43% hits. AID 434989;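 active = inhibition above its plate's threshold, mean inhibition of all tested compounds on the plate plus 3 SD, cut at about 37% in these data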;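 also: 0% = orexin A challenge wells and 100% = SB-334867-A antagonist wells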
Target sequence (O43613 whole entry, looked up): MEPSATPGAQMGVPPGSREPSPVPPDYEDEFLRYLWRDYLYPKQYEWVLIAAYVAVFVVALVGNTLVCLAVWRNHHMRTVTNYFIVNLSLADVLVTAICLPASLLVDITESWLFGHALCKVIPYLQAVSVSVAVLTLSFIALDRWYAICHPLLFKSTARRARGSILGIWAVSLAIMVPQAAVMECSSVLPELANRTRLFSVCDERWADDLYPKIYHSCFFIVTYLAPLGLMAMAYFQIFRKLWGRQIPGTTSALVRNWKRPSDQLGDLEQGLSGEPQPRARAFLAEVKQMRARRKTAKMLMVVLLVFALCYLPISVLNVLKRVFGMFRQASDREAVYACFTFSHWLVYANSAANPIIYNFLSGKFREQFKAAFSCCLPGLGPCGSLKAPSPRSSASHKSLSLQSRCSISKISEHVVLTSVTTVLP
M1 PAM parental – M1 PAM counterscreen hit in parental CHO-K1 cells; ATP EC20, Fluo-8 calcium fluorescence; 0% at ATP EC20, 100% at ATP max; activation, % at 3 µM; 360,000 compounds, 0.02% hits; AID 602247;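 active = activation above the run cutoff, the mean activation of all test compounds plus 3 SD, cut at about 40% in these data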;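 also: peak over basal fluorescence ratio in a 140 s read after ATP addition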
OX1R antag-2 – OX1R (human) antagonism | OX1R-expressing cells, FRET antagonist read-out | inhibition, % at 6.6 µM | 330,000 compounds, 1.8% hits | AID 485270; in the data active = inhibition mostly above about 38%, no sharp cut-off; inactive = mostly below about 40%;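 also: 0% = agonist challenge alone and 100% = reference antagonist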
CHO-K1 Ca antag – counter-screen for M1 antagonists: effect in parental CHO-K1 cells; 360,000 compounds, 0.6% hits; ATP-induced calcium, Fluo-8 fluorescence; inhibition, % at 3 µM;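 active = inhibition above a per-plate cutoff, the plate's mean sample inhibition plus 3 SD, cut at about 24% in these data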;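 also: 0% = DMSO plus EC80 ATP and 100% = DMSO alone without ATP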
CHO-K1 Ca ag – counter-screen for M1 agonists: effect in parental CHO-K1 cells; activation, % at 3 µM; Fluo-8 calcium fluorescence; scaled to maximal ATP response, vehicle zero; 360,000 compounds, 0.48% hits; in the data active = activation above about 15%;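 also: untransfected CHO-K1 host cells lacking M1 receptor as counterscreen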
The depositor's hits bear a star; . = no result given. In the library only some 2.9% were active in any assay of this set; here they are far more common.

SMILES	CHO parental Ca	OX1R antag-1	M1 PAM parental	OX1R antag-2	CHO-K1 Ca antag	CHO-K1 Ca ag
CCOC(=O)C1=C(C)Nc2ccccc2N=C1N	-9.3	7.5	18.8	24.7	-15.8	1.1
CCOC(=O)c1cc2ccccc2n1C1CCN(C)CC1	.	.	15.4	.	0.3	2.6
Brc1cc2c(cc1Br)OCCOCCOCCOCCO2	-14.4	-39.1	9.5	21.5	-0.2	0.8
COc1ccc(NC(=O)COc2coc(CN3CCc4ccccc4C3)cc2=O)cc1	-19.3	-33.9	-1.5	14.4	-4.8	0.1
COc1ccc(CC(=O)NNC(=O)c2ccncc2)cc1	11.6	4.9	2.1	12.3	-11.2	-0.1
O=C(NCc1ccccc1Cl)c1cc2c(s1)CS(=O)(=O)C2	-2.6	5.5	5.2	5.0	-14.6	1.6
N#C/C(=C/c1ccc(Br)s1)C(=O)NCCc1c[nH]c2ccccc12	-27.4	-19.6	-3.8	40.6	1.1	0.1
CCn1cc(C(=O)N2CCN(c3ccc([N+](=O)[O-])cc3)CC2)c(=O)c2ccc(C)nc21	4.2	-34.3	18.8	44.7*	-10.9	-0.2
COc1cccc(N(C(=O)c2sc(C)nc2C)C(C(=O)NCC2CCCO2)c2ccccc2)c1 (stereo unspecified)	-12.4	-31.1	-4.9	11.9	27.4*	5.3
O=C(NCCC1CCCCN1S(=O)(=O)c1ccccc1)C(=O)Nc1ccc(F)cc1F (stereo unspecified)	-12.9	-28.0	2.5	22.2	-1.2	0.4
N#C/C(=C\c1ccc(N2CCOCC2)o1)C(=O)Nc1ccc(O)cc1	10.6	12.2	3.4	60.6*	4.5	16.4*
COC(=O)CCN(C(=O)c1cc([N+](=O)[O-])cc([N+](=O)[O-])c1)c1ccccn1	0.6	-17.2	-12.1	66.3*	12.3	0.2
CN(C)n1cccc1/C=C(\C#N)S(=O)(=O)c1ccc(Cl)cc1	64.8*	63.3*	-5.9	25.2	4.9	1.2
COc1ccc2ccccc2c1C(O)c1nccn1C (stereo unspecified)	-0.8	-6.6	16.9	64.1*	-6.8	3.6
CC1CCN(C(=O)CN(c2ccc3c(c2)OCCO3)S(=O)(=O)c2ccccc2)CC1	-18.7	-23.9	18.9	20.9	-1.4	3.0
CCOC(=O)CSc1nc(N2CCOCC2)c2c(c1C#N)CC(C)(C)N(C)C2	-26.9	-31.3	12.2	46.3*	-5.2	0.5
COC(=O)c1cc(C(=O)NNC(=O)c2ccc3c(c2)OCO3)cc([N+](=O)[O-])c1	-11.5	-21.6	-1.7	54.2*	-9.2	0.7
CCc1cccc(C)c1NC(=S)NCC(c1cccnc1)N(C)C (stereo unspecified)	-7.1	-11.4	-5.3	11.4	8.3	17.1*
CN(CC(=O)Nc1ccc2c(c1)CCC2)CC(=O)Nc1ccccc1Br	-15.0	-5.8	1.2	39.5*	-4.6	0.5
CN(C(=O)COC(=O)C1CCN(S(=O)(=O)c2ccc3c(c2)OCCO3)CC1)C1CCCCC1	-20.1	-19.2	-20.3	17.6	26.5*	0.4
CCn1c(SCC(=O)Nc2nc3ccc(C)cc3s2)nc2c(c1=O)SC(C)C2 (stereo unspecified)	44.6*	59.4*	5.0	81.1*	4.7	0.1
Cc1[nH]c2ccccc2c1/C=N/NC(=O)c1cc(C(C)C)[nH]n1	-7.7	0.6	18.3	44.5*	-8.0	1.3
Cc1cccc2nnc(-c3ccccc3)n12	.	.	26.7	.	-23.2	0.3
NC(=O)c1ccc(SCC(=O)OCC(=O)N2CCCC2=O)c([N+](=O)[O-])c1	-3.7	-7.7	3.1	66.6*	-0.4	0.9
CCOc1ccc(CCNC(=O)COC(=O)c2cccc(S(=O)(=O)N(C)C)c2)cc1OCC	.	.	14.8	.	44.4*	0.8
SMILES	CHO parental Ca	OX1R antag-1	M1 PAM parental	OX1R antag-2	CHO-K1 Ca antag	CHO-K1 Ca ag
Cc1occc(=O)c1OC(=O)Nc1ccc(Cl)c(Cl)c1	70.4*	35.9	6.0	14.2	29.2*	11.9
Oc1ccc(Cl)cc1Cc1cc(Cl)ccc1O	26.2	4.3	-5.6	45.8*	15.4	10.4
O=C(CCC(=O)OCC(=O)c1ccc([N+](=O)[O-])cc1)Nc1ccccc1Cl	0.1	-12.9	18.2	58.0*	-11.6	1.1
C=CCc1cccc(/C=N/NC(=O)c2ccccc2Br)c1O	-28.4	-21.3	44.2*	12.9	-16.4	1.4
O=C(c1cc(-c2ccccc2)nc2ccccc12)N1N=C(C(F)F)CC1(O)C(F)F (stereo unspecified)	-26.6	-25.8	17.0	18.7	-1.7	1.6
COc1ccc(C/C(N)=N/OC(=O)C(c2ccccc2)c2ccccc2)cc1OC	-9.4	53.8*	12.8	21.4	-16.0	1.6
CC(=O)N(C)c1ccc(N=Nc2c(C)[nH]n(C(N)=S)c2=O)cc1	-1.2	-0.6	17.6	55.9*	-6.4	0.0
Cc1c(C2(O)CCCCC2)[nH]c2ccc(C(F)(F)F)cc12	57.1*	46.7	-8.0	52.5*	-11.5	0.2
Cc1ccc(C(OCC(O)CNCc2ccc(F)cc2)c2ccccc2)cc1 (stereo unspecified)	4.5	-19.8	11.5	-14.4	35.6*	17.4*
O=C1OC2(c3ccccc31)c1cc(I)c(O)c(I)c1Oc1c2cc(I)c(O)c1I	94.1*	106.3*	.	91.4*	.	.
CCN1CCN(S(=O)(=O)c2ccc(Cl)c(C(=O)N(C)Cc3ccc(F)cc3)c2)CC1	-17.5	-30.7	-5.3	15.5	-4.8	2.2
N#C/C(=C/c1ccc(N2CCCCCC2)o1)c1cccc(F)c1	-12.8	-17.1	2.9	10.9	-14.1	1.3
Cc1cc(S(=O)(=O)N2CCCOC2CNC(=O)C(=O)NCCc2ccco2)ccc1F (stereo unspecified)	-17.6	11.0	12.5	61.5*	-6.7	2.8
CCOC(=O)C1=C(COC(=O)CCC(=O)c2ccc(C)cc2)NC(=O)NC1C (stereo unspecified)	-26.7	-23.7	7.1	8.7	-5.2	0.2
O=S(=O)(NCc1csc(-c2cccnc2)n1)c1cccs1	-11.5	-6.3	12.1	28.2	10.0	4.8
O=C(COc1ccccc1F)OCC(=O)c1ccc([N+](=O)[O-])cc1	0.7	9.4	8.3	31.4*	-9.9	-0.1
CC(C)(C)[C@H]1COC(=O)[C@@H](Cc2ccc(F)cc2)C/C=C\C[C@@H](CC(=O)N[C@H](CO)Cc2ccccc2)C(=O)N1	-27.8	-31.0	10.3	8.2	-9.2	0.1
N#CCOC(=O)C1CCN(S(=O)(=O)c2ccc3c(c2)OCCO3)CC1	23.3	-4.0	12.7	7.4	-1.7	2.3
CCN(Cc1ccccc1)c1ccc(/C=C(\C#N)c2ccccn2)cc1	-23.7	-25.1	16.3	25.1	-9.9	0.9
